High-throughput results: PubChem, several laboratories
An excerpt weighted towards active compounds, which were near 2.5% of everything screened.
MT1-MMP txn act: MT1-MMP promoter reporter activation – cell-based, luciferase luminescence, primary screen; activation factor at 10 µM; AID 750, 2007; 0.16% of 86,000 active; HT1080 MT1-MMP promoter luciferase reporter, overnight; hits give high values;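 active = activation factor of at least 2 for MT1-MMP transcription at 10 µM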
SF1 activator: activators of human SF-1, primary screen, cell-based, CHO-K1, Gal4-SF-1 LBD, luciferase luminescence; activation, % at 10 µM; 1.9% of 65,000 active; AID 522, 2006; CHO-K1 Gal4-SF-1 LBD luciferase reporter; % increase over DMSO SF-1-specific signal; Steroidogenic factor 1 (Homo sapiens), Q13285;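 active = activation above the mean activation of all tested compounds plus 3 SD, cut at about 50% in these data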
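Material: Gal4–SF-1 LBD one-hybrid luciferase reporter in CHO-K1 cells | Amount: 4,000 cells per well | Compound dosing: 10 µM single point, 1% DMSO | Schedule: 20 h compound treatment, 37 °C | Measured by: SteadyLite luciferase luminescence | Evaluation: Percent activation versus DMSO | Control set: DMSO-treated SF-1-transfected cells as negative, DMSO-treated mock-transfected cells lacking SF-1 as background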
ROCK2 inh: inhibitors of human ROCK2 kinase, primary screen, biochemical, high-throughput, luminescence; Rho-associated protein kinase 2 (Homo sapiens), O75116; purified ROCK2, Kinase-Glo ATP depletion luminescence; inhibition, % at 6 µM; 0.35% of 60,000 active; AID 604, 2007;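 active = inhibition above the screen-wide mean inhibition plus 3 SD, cut at about 18% in these data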;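 note: plate controls were DMSO wells for no effect and Y-27632 control wells after no-enzyme background subtraction for full effect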
RORA act: activators of orphan receptor RORA, primary screen, cell-based, luminescence | CHO-K1 Gal4-RORA LBD luciferase reporter; percent increase over mock-subtracted basal signal | activation, % at 10 µM | Nuclear receptor ROR-alpha (Homo sapiens), P35398 | AID 560, 2006 | 1.5% of 65,000 active;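 active = activation above the mean of all tested compounds plus 3 SD, cut at about 49% in these data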;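 note: 0% = DMSO-treated RORA cells and 100% = added signal equal to DMSO minus mock-transfected cells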
Target sequence (P35398 whole entry, looked up, the tested form may be a part): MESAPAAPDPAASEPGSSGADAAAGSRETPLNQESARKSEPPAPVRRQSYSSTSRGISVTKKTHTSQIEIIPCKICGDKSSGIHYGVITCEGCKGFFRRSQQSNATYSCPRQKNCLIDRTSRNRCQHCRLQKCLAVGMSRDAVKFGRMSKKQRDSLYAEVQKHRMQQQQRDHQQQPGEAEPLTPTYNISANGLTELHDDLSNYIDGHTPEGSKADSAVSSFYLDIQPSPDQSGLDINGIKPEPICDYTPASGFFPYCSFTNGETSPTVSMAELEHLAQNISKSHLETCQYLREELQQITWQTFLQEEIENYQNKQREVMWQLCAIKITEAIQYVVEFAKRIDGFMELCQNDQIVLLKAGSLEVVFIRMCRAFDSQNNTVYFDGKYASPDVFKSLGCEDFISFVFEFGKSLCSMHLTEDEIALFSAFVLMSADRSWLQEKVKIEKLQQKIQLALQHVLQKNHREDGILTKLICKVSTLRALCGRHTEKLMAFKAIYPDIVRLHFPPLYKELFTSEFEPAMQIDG
PKA kinase inh: inhibitors of human PKA kinase activity, primary screen, biochemical, ATP-depletion luminescence, Kemptide substrate | inhibition, % at 6 µM | PKA Kemptide phosphorylation, Kinase-Glo ATP luminescence | 0.1% of 65,000 active;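 active = inhibition above the screen-wide mean inhibition plus 3 SD, cut at about 21% in these data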
JNK3 inh: JNK3 kinase activity inhibitors, primary screen, biochemical, human, purified enzyme; inhibition, % at 8 µM; 0.61% of 60,000 active; HTS; in the data active = inhibition above about 17%;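 note: 0% = DMSO and 100% = reference inhibitor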
* marks the source's active call; other numbers are inactive results; · = not tested or not shown.

SMILES | MT1-MMP txn act | SF1 activator | ROCK2 inh | RORA act | PKA kinase inh | JNK3 inh
O=C1NC(=O)c2c(NC(=O)C3CCCO3)cccc21 (stereo not given) | 1 | 1.4 | 7.9 | -11.9 | 11.8 | 21.2*
COc1cccc(C(=O)CSc2nnc(-c3cccs3)o2)c1 | 1.1 | -20.6 | 4.4 | -15.7 | 12.7 | 1.4
O=C(Nc1ccc(N2CCOCC2)cc1)C1CC1 | 1.1 | -2.9 | -0.9 | 5.3 | -3.3 | 2.3
O=c1oc2c(CN3CCCCC3)c(O)ccc2cc1-c1nc2ccccc2[nH]1 | 1.4 | 26.9 | 6.3 | 15.5 | 12.7 | -7.9
CC(=O)n1c2ccccc2c2c(C#N)c(N3CCCCC3)sc21 | 1.1 | 50.9* | 4.4 | -1.2 | -1.4 | 13.0
Cc1ccc(/C=N/Nc2nc(Cl)c(Cl)cc2Cl)s1 | 2* | · | · | · | · | ·
Cc1ccc2nc(NC(=O)c3ccc(Cl)s3)sc2c1 | 1.1 | 53.8* | 6.7 | 85.8* | 4.1 | 3.5
O=C(Nc1ccc2oc(-c3ccccc3Cl)nc2c1)c1ncn[nH]1 | 0.8 | 75.6* | 4.2 | 62.4* | 5.5 | 1.5
Cc1ccc(-n2nc(C)c(C3C(C#N)=C(N)OC4=C3C(=O)CC(C)(C)C4)c2Cl)cc1 (stereo not given) | 1 | 57.0* | 3.6 | 30.0 | 3.8 | 2.7
CCOc1ccccc1NC(=O)N1CCC(C(=O)c2ccc(F)cc2)CC1 | 1 | · | · | · | · | ·
c1ccc(CNc2ncnc3c2cnn3Cc2ccccc2)cc1 | 1.2 | · | · | · | · | ·
O=C1C(C=NCc2ccncc2)=C(O)c2ccccc21 | 1.4 | · | · | · | · | ·
Nc1ccc2[nH]ncc2c1 | 1.1 | 15.4 | 32.3* | -9.8 | 0.3 | -4.6
COc1cccc(C(=O)Nc2cccc(NC(C)=O)c2)c1 | 1.2 | 15.8 | 8.5 | 25.4 | 9.3 | 3.6
Nc1ccc2ncccc2c1 | 1.4 | -12.8 | 3.4 | -27.0 | 5.5 | -0.1
c1ccc(CCn2nnnc2CN2CCCc3ccccc32)cc1 | 1.2 | 21.0 | -1.7 | 50.6* | 1.1 | -3.6
CNc1nc(-c2ccc(Cl)cc2)cs1 | 1.2 | 63.5* | · | 47.1 | -6.4 | ·
Cn1c(SCC(=O)c2ccccc2)nnc1-c1cnccn1 | 1.7 | 61.4* | -3.6 | 30.0 | -1.2 | 0.9
O=C(Nc1cccc(Cl)c1)N1CCN(Cc2ccccc2)CC1 | 1.6 | 85.1* | 0.0 | 73.2* | 3.3 | 7.6
CC(C)(C)OCC(NC(=O)C(CC(N)=O)NC(=O)OC(C)(C)C)C(=O)OC(C)(C)C (stereo not given) | 1 | -2.8 | 1.2 | -13.5 | 4.1 | 1.5
C=CCn1c(C)cc(C(=O)CSc2nnc(NCc3ccccc3)s2)c1C | 1.3 | 59.0* | 1.5 | 32.2 | 10.7 | -0.8
O=C(NCc1ccccc1)c1c[nH]c2cc3c(cc2c1=O)OCCO3 | 2.2* | · | · | · | · | ·
CCN(CC)c1ccc(NC(=O)c2cncc(Br)c2)cc1 | 1.5 | 41.8 | 7.5 | 38.0 | 5.0 | -15.7
CCN(C(=O)c1ccco1)c1nnc(-c2ccc(OC)cc2)s1 | 1.4 | · | · | · | · | ·
COc1cccc(C2NC(=O)N(CCCC(=O)O)C(C)=C2C(=O)OCc2ccccc2)c1 (stereo not given) | 1.2 | · | · | · | · | ·
SMILES | MT1-MMP txn act | SF1 activator | ROCK2 inh | RORA act | PKA kinase inh | JNK3 inh
CCC(=O)Nc1cccc(-c2nnc(SCC(=O)NCc3ccco3)n2C)c1 | 1.2 | -11.0 | -2.8 | -2.4 | 7.0 | 4.9
CCN(CC)S(=O)(=O)c1cccc(C(=O)Nc2ccc(Cl)cn2)c1 | 1.3 | 27.4 | 0.4 | 9.7 | 11.6 | 12.8
CN1C(=O)CC(n2c(CO)nc3ccccc32)C1=O (stereo not given) | 1 | 18.5 | 7.8 | -0.8 | 13.5 | -0.4
COc1ccc(C(C)=O)cc1COC(=O)c1cc(C)oc1C | 0.9 | -14.1 | -4.6 | -11.3 | 0.7 | 17.8*
CCN1CCN(Cc2ccc(NC(=O)Nc3ccccc3OC)cc2)CC1 | 1.3 | 29.1 | 1.9 | 48.8* | -6.0 | -4.7
CCc1nnc(NC(=O)CCC(=O)N2CCN(CCOc3ccc(C)cc3)CC2)s1 | 1.2 | -7.3 | 2.1 | -7.5 | 3.5 | -5.2
CCOC(=O)c1cnc(Nc2nc3ccccc3o2)nc1CSc1ncccn1 | 1.2 | 3.6 | 0.6 | -9.9 | -5.0 | -5.4
CN(C)P(=NC(=O)COc1ccc(Cl)cc1Cl)(N(C)C)N(C)C | 1.2 | -0.8 | 7.4 | 6.5 | 5.4 | 1.0
Oc1ccccc1C1=Nc2nc3ccccc3n2C(c2ccccc2)C1 (stereo not given) | 1.3 | 42.0 | 4.7 | 80.8* | 12.3 | 5.4
O=C(Nc1ccc(Br)c(Cl)c1)c1ccco1 | 1.5 | 91.6* | 11.5 | 76.0* | 8.2 | 4.1
COc1ccccc1CN(Cc1cc2cc(C)cc(C)c2[nH]c1=O)Cc1nnnn1CC1CCCO1 (stereo not given) | 1.1 | 49.3 | 3.7 | 53.5* | 1.5 | 5.6
C/C(N)=C(/C#N)C(=O)CSc1nnc(Nc2cccc(C)c2C)s1 | 1.6 | 57.9* | -5.2 | 10.7 | -2.6 | 1.8
CCc1c2c(nc3ccc(OC)cc13)COC2 | 1.3 | · | · | · | · | ·
Cc1ccc(OC(=O)CCc2c(C)nc3ncnn3c2C)cc1 | 1.3 | -6.0 | 1.6 | -6.5 | 2.8 | -2.7
O=c1[nH]cnc2cc(Cl)ccc12 | 1.5 | 9.2 | 18.5* | 5.6 | 13.9 | 6.0
CCOc1nc(Nc2ccc(-c3nc4ccccc4o3)cc2)nc(N2CCOCC2)n1 | 1 | 3.5 | 5.7 | -20.2 | 11.8 | -7.7
CCCCOc1ccc(-c2nnn(CC(=O)NCc3ccco3)n2)cc1 | 0.8 | 37.0 | -5.5 | 197.6* | 3.5 | -10.8
c1ccc(-n2ncc3c(NCc4cccs4)ncnc32)cc1 | 1.4 | 51.1* | -3.2 | 30.5 | 1.3 | 11.0
Cc1ccc(-c2cc(C(=O)N3CCN(c4ncccn4)CC3)c3ccccc3n2)cc1 | 1.4 | 53.7* | 1.4 | 25.5 | 3.2 | 4.0
Cn1cccc1-c1nc2ccc(NC(=O)c3ccco3)cc2[nH]1 | 1.5 | 16.6 | 3.5 | 4.9 | 2.8 | -4.8
CCC1=C(OC(=O)N(CC)CC)N2C(=O)OC(=NCC3CC3)[C@]2(C)[C@H]2C1=CC[C@H]1C(=O)N(c3ccccc3)C(=O)[C@H]12 | 1.1 | · | · | · | · | ·
CC(C)OC(=O)c1cccc(NC(=O)c2ccccc2)c1 | 2.1* | · | · | · | · | ·
c1ccc(-c2csc(N3CCCCCC3)n2)cc1 | 1.4 | 7.8 | 1.7 | 7.2 | -3.4 | -1.0
COc1ccc(-n2ncc3c(NCc4cccs4)ncnc32)cc1 | 1.6 | 81.6* | 4.5 | 36.3 | 11.2 | 15.3
CCC1=C(C)N(CCCC(=O)O)C(=O)NC1c1cccc(Cl)c1Cl (stereo not given) | 1.1 | · | · | · | · | ·
COc1ccc(OCC(=O)O/N=C(\N)Cc2ccc(Cl)cc2Cl)cc1 | 1.2 | · | · | · | · | ·
O=C(CSc1ncnc2c1nnn2-c1ccc(F)cc1)N1CCN(c2ccccc2)CC1 | 1.1 | -1.4 | · | -7.1 | 0.6 | ·
